From ChEMBL document CHEMBL4342410, “Design and Discovery of N-(3-(2-(2-Hydroxyethoxy)-6-morpholinopyridin-4-yl)-4-methylphenyl)-2-(trifluoromethyl)isonicotinamide, a Selective, Efficacious, and Well-Tolerated RAF Inhibitor Targeting RAS Mutant Cancers: The Path to the Clinic” (J Med Chem, 2020)

Columns and labels:
[1] = Oral bioavailability in mouse at 4 mg/kg; type: ADME, organism-based; settings: in vivo
[2] = AUC (infinity) in dog at 0.4 mg/kg, po; type: ADME, organism-based, Canis lupus familiaris; parameters: dose 0.4 mg/kg, time infinity, route oral; settings: in vivo
[3] = Tmax in nude rat xenografted with human Calu6 cells harboring KRAS Q61K mutant at 15 mg/kg, po administered daily for 18 days starting from day 13 post tumor implantation and measured on day 31; type: ADME, organism-based; settings: in vivo
Method in brief: (§1)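 Calu-6 xenograft nude rats were dosed orally once daily at 15, 35, 75 or 150 mg/kg from day 13 after implantation to day 31. Plasma was collected after the last dose on day 31, drug concentrations were measured, and PK parameters including AUC were calculated for each dose.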

[4] = test system: RAF proto-oncogene serine/threonine-protein kinase (Homo sapiens), P04049 [Y340E,Y341E]; assay: Binding affinity to CRAF Y340E/Y341E mutant (unknown origin) assessed as dissociation half life by rapid dilution method
Method in brief: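 Full-length CRAF carrying activating Y340E/Y341E was used in a kinase activity assay. Dissociation was measured by the rapid dilution method, and recovery of enzyme activity was followed over 6 hours of incubation. The dissociation half-life was derived from that recovery.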

Calu-6 [5] = assay: Antitumor activity against human Calu6 cells harboring KRAS Q61K mutant xenografted in nude rat assessed as tumor growth at 15 mg/kg, po administered daily for 18 days starting from day 13 post tumor implantation and measured on day 31 relative to control; type: functional
Method in brief: (§2)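 Nude rats bearing Calu-6 (KRAS Q61K) human NSCLC xenografts received vehicle or drug p.o. daily at 15, 35, 75 or 150 mg/kg. Dosing began 13 days after tumor implantation and ran to day 31, i.e. 18 days of treatment. Tumor volumes were read out as %T/C or % regression versus vehicle on day 31. Body weight was also tracked.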

[6] = AUC (0 to 24 hrs) in nude rat xenografted with human Calu6 cells harboring KRAS Q61K mutant at 75 mg/kg, po administered daily for 18 days starting from day 13 post tumor implantation and measured on day 31; type: ADME, organism-based; parameters: time < 24 hr, dose 75 mg/kg, route oral; settings: in vivo
Method in brief: (§3)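 Nude rats carrying Calu-6 (KRAS Q61K) NSCLC xenografts were dosed p.o. once daily at 15, 35, 75 or 150 mg/kg from day 13 to day 31 after implant. Plasma was collected after the last dose and drug concentration was measured. AUC and Cmax were calculated per dose on day 31.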

[7] = Tmax in nude rat xenografted with human Calu6 cells harboring KRAS Q61K mutant at 150 mg/kg, po administered daily for 18 days starting from day 13 post tumor implantation and measured on day 31; type: ADME, organism-based; settings: in vivo; method in brief: as §1
Cytochrome P450 3A4 = Cytochrome P450 3A4 (Homo sapiens, UniProt P08684); assay: Time dependent inhibition of CYP3A4 in human liver microsomes assessed as inactivation rate constant at 10 uM using midazolam as substrate incubated prior to substrate addition and measured after 6 mins in presence of NADPH; type: ADME; settings: 0.1 h
Sequence of Cytochrome P450 3A4 (P08684 whole entry): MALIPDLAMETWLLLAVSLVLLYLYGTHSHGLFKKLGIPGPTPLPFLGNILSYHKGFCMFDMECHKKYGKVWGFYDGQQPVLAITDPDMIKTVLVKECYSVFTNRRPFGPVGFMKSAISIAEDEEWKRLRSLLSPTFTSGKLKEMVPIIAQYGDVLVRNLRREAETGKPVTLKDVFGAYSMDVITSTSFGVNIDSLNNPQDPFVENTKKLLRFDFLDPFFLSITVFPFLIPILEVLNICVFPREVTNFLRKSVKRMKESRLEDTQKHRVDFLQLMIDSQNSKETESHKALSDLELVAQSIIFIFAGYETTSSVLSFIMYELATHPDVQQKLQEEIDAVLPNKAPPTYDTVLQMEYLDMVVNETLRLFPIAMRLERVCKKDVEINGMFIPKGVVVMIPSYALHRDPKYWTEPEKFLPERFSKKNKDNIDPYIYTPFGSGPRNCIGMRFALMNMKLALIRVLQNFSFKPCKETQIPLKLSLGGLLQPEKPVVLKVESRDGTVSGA
Method in brief: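 Human liver microsomes (0.5 mg/mL) preincubated with test compound at 10 µM and 1 mM NADPH in phosphate buffer at 37 °C for 0, 5, 15 and 30 min. Mixture then diluted 20-fold and incubated with midazolam (20 µM) at 37 °C for 6 min to measure residual CYP3A4 activity. kobs taken as the initial rate of decline of activity versus preincubation time.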

Calu-6 [8] = assay: Antitumor activity against human Calu6 cells harboring KRAS Q61K mutant xenografted in nude rat assessed as tumor regression at 75 mg/kg, po administered daily for 18 days starting from day 13 post tumor implantation and measured on day 31 relative to control; type: functional; method in brief: as §2
Calu-6 [9] = assay: Antiproliferative activity against human Calu6 cells harboring KRAS Q61K mutant assessed as reduction in cell viability after 72 hrs by CellTiter-Glo assay; type: functional, cell-based; settings: Calu-6, 72 h
[10] = Tmax in nude rat xenografted with human Calu6 cells harboring KRAS Q61K mutant at 75 mg/kg, po administered daily for 18 days starting from day 13 post tumor implantation and measured on day 31; type: ADME, organism-based; settings: in vivo; method in brief: as §1
[11] = AUC (0 to 24 hrs) in nude rat xenografted with human Calu6 cells harboring KRAS Q61K mutant at 15 mg/kg, po administered daily for 18 days starting from day 13 post tumor implantation and measured on day 31; type: ADME, organism-based; parameters: dose 15 mg/kg, time < 24 hr, route oral; settings: in vivo; method in brief: as §3
[12] = Lipophilicity, log P of the compound at pH 6.5; type: physicochemical; settings: buffer
[13] = Time of last measurable concentration in nude rat xenografted with human Calu6 cells harboring KRAS Q61K mutant at 35 mg/kg, po administered daily for 18 days starting from day 13 post tumor implantation and measured on day 31; type: ADME, organism-based; settings: in vivo, 432 h; method in brief: as §1
[14] = molecular target: T1, Platelet-derived growth factor receptor beta (Homo sapiens, UniProt P09619); assay: Binding affinity to wild-type human partial length PDGFRB (V582 to Y1009 residues) expressed in bacterial expression system by Kinomescan method
T1 sequence (P09619 whole entry, the tested form may be a part): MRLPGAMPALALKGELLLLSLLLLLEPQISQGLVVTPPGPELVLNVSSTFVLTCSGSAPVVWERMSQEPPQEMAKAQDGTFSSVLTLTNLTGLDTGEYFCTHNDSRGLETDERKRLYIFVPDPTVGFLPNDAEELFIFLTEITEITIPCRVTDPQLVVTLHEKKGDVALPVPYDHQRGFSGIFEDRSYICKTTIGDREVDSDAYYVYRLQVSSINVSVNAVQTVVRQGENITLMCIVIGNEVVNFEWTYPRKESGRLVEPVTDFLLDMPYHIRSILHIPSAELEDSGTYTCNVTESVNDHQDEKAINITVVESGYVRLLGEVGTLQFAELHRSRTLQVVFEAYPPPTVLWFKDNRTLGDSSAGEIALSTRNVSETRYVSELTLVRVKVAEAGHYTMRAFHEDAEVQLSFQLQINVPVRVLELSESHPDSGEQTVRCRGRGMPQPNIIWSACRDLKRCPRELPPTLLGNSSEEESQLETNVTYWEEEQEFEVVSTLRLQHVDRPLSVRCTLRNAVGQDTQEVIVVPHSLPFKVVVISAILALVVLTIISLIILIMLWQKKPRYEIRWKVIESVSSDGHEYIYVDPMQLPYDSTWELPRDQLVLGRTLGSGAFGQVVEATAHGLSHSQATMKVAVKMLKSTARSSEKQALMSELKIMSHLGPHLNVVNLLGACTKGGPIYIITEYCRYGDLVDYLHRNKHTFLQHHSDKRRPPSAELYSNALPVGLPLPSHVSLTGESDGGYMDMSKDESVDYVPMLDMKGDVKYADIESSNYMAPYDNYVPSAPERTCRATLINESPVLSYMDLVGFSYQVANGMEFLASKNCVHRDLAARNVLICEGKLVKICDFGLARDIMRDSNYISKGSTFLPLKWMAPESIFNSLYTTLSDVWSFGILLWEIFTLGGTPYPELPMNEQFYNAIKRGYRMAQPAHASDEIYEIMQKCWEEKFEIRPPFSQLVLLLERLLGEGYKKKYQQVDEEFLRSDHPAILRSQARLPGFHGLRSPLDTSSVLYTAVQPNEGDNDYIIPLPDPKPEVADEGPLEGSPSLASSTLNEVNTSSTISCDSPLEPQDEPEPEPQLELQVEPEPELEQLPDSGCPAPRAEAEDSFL

[15] = Cmax in nude rat xenografted with human Calu6 cells harboring KRAS Q61K mutant at 150 mg/kg, po administered daily for 18 days starting from day 13 post tumor implantation and measured on day 31; type: ADME, organism-based; parameters: dose 150 mg/kg, route oral; settings: in vivo; method in brief: as §3
[16] = Time of last measurable concentration in nude rat xenografted with human Calu6 cells harboring KRAS Q61K mutant at 150 mg/kg, po administered daily for 18 days starting from day 13 post tumor implantation and measured on day 31; type: ADME, organism-based; settings: in vivo, 432 h; method in brief: as §1
[17] = Time of last measurable concentration in nude rat xenografted with human Calu6 cells harboring KRAS Q61K mutant at 75 mg/kg, po administered daily for 18 days starting from day 13 post tumor implantation and measured on day 31; type: ADME, organism-based; settings: in vivo, 432 h; method in brief: as §1
[18] = Tmax in nude rat xenografted with human Calu6 cells harboring KRAS Q61K mutant at 35 mg/kg, po administered daily for 18 days starting from day 13 post tumor implantation and measured on day 31; type: ADME, organism-based; settings: in vivo; method in brief: as §1
[19] = Volume of distribution at steady state in rat at 2 mg/kg, iv or 4 mg/kg, po; type: ADME, organism-based; settings: in vivo, read-out: Vdss
[20] = Toxicity in human Calu6 cells harboring KRAS Q61K mutant xenografted nude rat assessed as change in body weight at 15 to 150 mg/kg, po administered daily for 18 days starting from day 13 post tumor implantation and measured during compound dosing; type: organism-based; settings: in vivo, 432 h
Method in brief: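 Nude rats bearing Calu-6 (KRAS Q61K) NSCLC xenografts were dosed orally once daily with vehicle or 15, 35, 75 or 150 mg/kg. Dosing ran from day 13 after implantation until day 31. Body weight was tracked and expressed as percent change from initial for each treatment group versus the vehicle control.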

[21] = molecular target: Serine/threonine-protein kinase B-raf (Homo sapiens, UniProt P15056); assay: Inhibition of full-length BRAF (unknown origin)
Sequence of Serine/threonine-protein kinase B-raf (P15056 whole entry, the tested form may be a part): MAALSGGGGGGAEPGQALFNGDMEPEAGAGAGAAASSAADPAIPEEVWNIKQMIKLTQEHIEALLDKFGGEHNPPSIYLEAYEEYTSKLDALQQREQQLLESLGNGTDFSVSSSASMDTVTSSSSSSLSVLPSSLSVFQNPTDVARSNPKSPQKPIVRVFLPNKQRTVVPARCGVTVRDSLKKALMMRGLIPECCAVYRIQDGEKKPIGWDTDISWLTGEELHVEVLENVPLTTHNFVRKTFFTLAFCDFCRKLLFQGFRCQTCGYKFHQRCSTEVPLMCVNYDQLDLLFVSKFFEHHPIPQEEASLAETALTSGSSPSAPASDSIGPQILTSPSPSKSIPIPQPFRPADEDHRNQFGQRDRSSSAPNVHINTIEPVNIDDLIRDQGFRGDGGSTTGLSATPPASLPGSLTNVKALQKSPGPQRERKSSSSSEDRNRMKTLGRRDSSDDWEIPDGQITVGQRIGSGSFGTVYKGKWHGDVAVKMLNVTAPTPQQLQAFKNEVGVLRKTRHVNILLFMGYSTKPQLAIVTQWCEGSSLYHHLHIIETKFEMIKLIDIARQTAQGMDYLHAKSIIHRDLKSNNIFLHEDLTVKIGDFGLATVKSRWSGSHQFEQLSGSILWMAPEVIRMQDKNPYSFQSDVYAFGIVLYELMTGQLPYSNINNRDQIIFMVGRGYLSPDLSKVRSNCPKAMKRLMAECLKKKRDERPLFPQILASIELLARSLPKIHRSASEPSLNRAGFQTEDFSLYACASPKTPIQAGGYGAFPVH

[22] = molecular target: T1, Platelet-derived growth factor receptor beta; assay: Binding affinity to wild-type human partial length PDGFRB (V582 to Y1009 residues) expressed in bacterial expression system at 1 uM by Kinomescan method relative to control
Method in brief: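 KINOMEscan competition binding panel of about 456 kinases, compound tested at 1 μM. Activity is given as % of control = [(test signal − positive control signal)/(negative control signal − positive control signal)] × 100.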

[23] = Oral bioavailability in dog at 0.4 mg/kg; type: ADME, organism-based, Canis lupus familiaris; settings: in vivo
[24] = Volume of distribution at steady state in dog at 0.2 mg/kg, iv or 0.4 mg/kg, po; type: ADME, organism-based, Canis lupus familiaris; settings: in vivo, read-out: Vdss

`Cc1ccc(NC(=O)c2ccnc(C(F)(F)F)c2)cc1-c1cc(OCCO)nc(N2CCOCC2)c1` [NAPORAFENIB] showed a bioavailability [1] of 65%, an AUC(0-inf) [2] of 3.1 µM·h and a Tmax [3] of 3 h. The T1/2 [4] was over 6.5 h, the T/C (Calu-6 [5]) was 29% and the AUC at 24 h [6] was 105 µM·h. It also gave a Tmax [7] of 5.5 h, a K (Cytochrome P450 3A4) of 0.01 min⁻¹ and an Activity (Calu-6 [8]) of 21%. It also gave an EC50 (Calu-6 [9]) of 280 to 470 nM, a Tmax [10] of 2 h and an AUC at 24 h [11] of 7.91 µM·h. For the same molecule, the logD [12] was over 3, the Tlast [13] was 24 h and the Kd [14] was 14 nM. It also gave a Cmax [15] of 12.7 µM, a Tlast [16] of 24 h and a Tlast [17] of 24 h. For the same molecule, the Tmax [18] was 3 h, the Vd [19] was 5.4 L/kg and the Activity [20] was “Non-Toxic”. It also gave an IC50 [21] of 0.4 nM, an Activity [22] of over 99% and a bioavailability [23] of 79%. The Vd [24] was 1.7 L/kg.
